Rows were chosen to be rich in hits. Some 2.1% of all compounds tested hit in one or more screens of this group.
MC4R barr agon: human MC4R agonism via beta-arrestin. U2OS MC4R beta-arrestin complementation, luminescence; percent of melanotan II response, DMSO zero. activation, % at 8.9 µM. actives 0.98% (n = 360,000). AID 540308;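 active = activation above a per-plate cutoff, the mean activation of sample wells on that plate plus 3 SD, cut at about 8% in these data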
Target sequence (P32245 whole entry, looked up): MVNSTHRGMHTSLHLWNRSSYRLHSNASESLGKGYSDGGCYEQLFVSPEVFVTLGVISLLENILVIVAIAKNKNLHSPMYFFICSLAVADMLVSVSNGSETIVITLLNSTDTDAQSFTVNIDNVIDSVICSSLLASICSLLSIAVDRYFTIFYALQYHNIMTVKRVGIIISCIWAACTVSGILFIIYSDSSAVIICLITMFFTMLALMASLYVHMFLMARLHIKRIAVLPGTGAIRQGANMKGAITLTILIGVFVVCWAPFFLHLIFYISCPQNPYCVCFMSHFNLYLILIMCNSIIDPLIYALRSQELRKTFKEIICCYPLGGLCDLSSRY
SMARCA2 activ: activators of SMARCA2 function; MG213 cells, MMTV-luciferase reporter, dexamethasone, overnight; activation, % at 9.1 µM; actives 1% (n = 370,000); AID 652017; in the data active = activation above about 7.8%;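 note: 0% = vehicle wells and 100% = reference activator wells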
MC4R antagonist: human MC4R antagonism in cAMP assay. P32245. MC4R-expressing cells, MTII-stimulated cAMP, LANCE TR-FRET. inhibition, % at 6.5 µM. actives 0.48% (n = 360,000). AID 540295;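 active = inhibition above its plate's cutoff, the mean of tested wells on that plate plus 3 SD, cut at about 29% in these data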;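 note: 0% = Melanotan II alone and 100% = Melanotan II plus saturating MCL0020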
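System – human MC4R-expressing U2OS cells · Also added – Melanotan II · Dosing – one concentration, 6.5 µM nominal · Timing – 30-min compound, 1-h challenge, 1-h detection, room temperature · Measured by – Eu-cAMP/anti-cAMP TR-FRET, emission 671 nm · Replicates – singlicate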
F508del corr: correctors of CFTR F508del function in bronchial epithelial cells. CFBE cells, YFP halide quenching; stimulated with forskolin plus potentiator P3; % fluorescence drop versus neutral controls. activity (quench increase), % at 7.58 µM. actives 0.36% (n = 350,000);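 active = mean added fluorescence quench of at least 8% versus neutral control, with both replicates also reaching 8%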;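 note: cells transiently co-express mutant CFTR-F508del with the halide-sensitive YFP; corrector assay measuring rescue of mutant channel to the surface after 24 h compound exposure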
SMARCA2 conf: SMARCA2 activation, confirmation screen | shares compounds with SMARCA2 activ | MG213 cells, MMTV-luciferase with dexamethasone, luminescence, overnight; MG213 cells expressing E1A, Rb sequestered; DMSO wells 0%, reference activator 100% | activation, % at 9.1 µM | actives 30% (n = 3,500) | AID 652260;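 active = activation above its plate's cutoff, the mean activation of tested wells plus 3 SD, cut at about 7.9% in these data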
VP16 Luc act: activates GAL4-VP16 luciferase, flagging SMARCA2 activator hits; shares compounds with SMARCA2 activ; AID 686939; activation, % at 9.1 µM; HEK293 GAL4-VP16 pG5luc reporter, luciferase luminescence; scaled: DMSO wells 0%, SAHA wells 100%; actives 41% (n = 3,500);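 active = activation above the solvent-only control well mean plus 3 SD, averaged across control plates, cut at about 5.2% in these data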
* = called active by the depositor.

Results for O=C1c2cccc3c([N+](=O)[O-])ccc(c23)C(=O)N1c1ccccn1 ?
MC4R barr agon: -2; SMARCA2 activ: 14*; MC4R antagonist: -5; SMARCA2 conf: -16; VP16 Luc act: 6.5*

Results for COc1cc(OC)cc(N2CCN(S(=O)(=O)c3ccc(-n4cnnn4)cc3)CC2)c1 ?
MC4R barr agon: 1; SMARCA2 activ: 9.6*; MC4R antagonist: 1; F508del corr: -1; SMARCA2 conf: 1; VP16 Luc act: 2

How did Cc1cccc(Nc2nc(N)nc(CCl)n2)c1 do in these assays?
MC4R barr agon: 5; SMARCA2 activ: -3; MC4R antagonist: 13; F508del corr: -5

What do the screens show for `CCOC(=O)c1nc2ccccc2c(=O)[nH]1`?
MC4R barr agon: -1; SMARCA2 activ: 9.3*; MC4R antagonist: 10; F508del corr: 4; SMARCA2 conf: 4; VP16 Luc act: 2

How did COc1ccccc1Cn1c(-c2ccco2)nc2nc3ccccc3nc21 do in these assays?
MC4R barr agon: 8; SMARCA2 activ: 8.6*; MC4R antagonist: 6; SMARCA2 conf: 4; VP16 Luc act: 1

Results for C(=C\c1nc(-c2ccncc2)no1)/c1ccccc1 ?
MC4R barr agon: -1; SMARCA2 activ: 8.1*; MC4R antagonist: 7; F508del corr: -2; SMARCA2 conf: 8.1*; VP16 Luc act: 5.3*

How did O=C(CSc1oc(-c2ccc(F)cc2)nc1S(=O)(=O)c1ccccc1)NCC1CCCO1 (configuration not stated) do in these assays?
MC4R barr agon: -2; SMARCA2 activ: 8.2*; MC4R antagonist: 3; SMARCA2 conf: 0; VP16 Luc act: -1

Results for COc1ccc2c3c(n(C)c2c1)[C@H](CO)N(C(=O)Nc1ccccc1F)CC31CN(C)C1 ?
F508del corr: 0

How did CNC(=O)C[C@@H]1CC[C@H]2[C@H](COc3ccc(NC(=O)C4CCCCC4)cc3C(=O)N2C)O1 do in these assays?
F508del corr: 3

How did Cc1cc(C)cc(Cn2cc(CN3CC(N4CCCCC4)CS3(=O)=O)nn2)c1 (configuration not stated) do in these assays?
SMARCA2 activ: 8.2*; F508del corr: 3; SMARCA2 conf: 1; VP16 Luc act: 0

How did COc1ccc(-c2cnc3c(NC=O)cc(-c4ccc(C(=O)N5CCOCC5)cc4)cn23)cc1OC do in these assays?
MC4R barr agon: 6; SMARCA2 activ: 12*; MC4R antagonist: -15; F508del corr: 4; SMARCA2 conf: 6; VP16 Luc act: 2

How did CCCNC(=O)Nc1ccc2c(c1)OC[C@H](C)N(CCC)C[C@@H](C)[C@H](OC)CN(C)C2=O do in these assays?
F508del corr: 0

Results for CC1CN(C(=S)Nc2ccc(SC(F)F)cc2)CC(C)O1 (configuration not stated) ?
MC4R barr agon: -1; SMARCA2 activ: 0; MC4R antagonist: 1; F508del corr: -4

Results for C[C@H](CO)N1C[C@H](C)[C@H](CN(C)Cc2ccncc2)Oc2ccc(NS(=O)(=O)c3ccc(F)cc3)cc2C1=O ?
F508del corr: 0

How did CC1CCc2c(sc(/N=C/c3ccco3)c2C(N)=O)C1 (configuration not stated) do in these assays?
MC4R barr agon: -1; SMARCA2 activ: 8.8*; MC4R antagonist: -2; F508del corr: -1; SMARCA2 conf: 7; VP16 Luc act: 6.2*

How did Cc1ccc(NC(=O)CSC2=Nc3ccccc3C3CC=NN23)c(C)c1 (configuration not stated) do in these assays?
MC4R barr agon: -2; SMARCA2 activ: -2; MC4R antagonist: -3

Results for CCn1cc(C(=O)O)c(=O)c2cc(F)c(N3CCN(C(=S)NC(=O)c4ccccc4Cl)CC3)cc21 ?
MC4R barr agon: 0; SMARCA2 activ: 9.1*; MC4R antagonist: 5; F508del corr: 2; SMARCA2 conf: 3; VP16 Luc act: 2

Results for O=C(COc1ccc(Cl)cc1Cl)NNC(=S)Nc1ccc(F)cc1 ?
MC4R barr agon: -1; MC4R antagonist: 3; F508del corr: 3

How did O=C(Cc1ccccc1F)Nc1nc(-c2ccc(F)c(F)c2)cs1 do in these assays?
MC4R barr agon: 3; SMARCA2 activ: -1; MC4R antagonist: -1; F508del corr: -3

What do the screens show for `Cc1ccc(C(=O)Nc2ccc3c(c2)nc2n3CCSC2)cc1`?
MC4R barr agon: -1; SMARCA2 activ: 4; MC4R antagonist: -5

How did O=C(Nc1cccc(-c2ccc(N3CCOCC3)nn2)c1)c1cccc(Cl)c1 do in these assays?
MC4R barr agon: 2; SMARCA2 activ: 9.4*; MC4R antagonist: 16; F508del corr: 4; SMARCA2 conf: 5; VP16 Luc act: 7.0*

How did CCC(=O)N1[C@@H]2c3ccc(C4=CCCC4)c(=O)n3C[C@H]1[C@H](CO)[C@H]2C(=O)N[C@@H](C)c1ccccc1 do in these assays?
F508del corr: -1

Results for COc1cccc(CN2CC3(CN(CC4CC4)C3)c3c([nH]c4cc(OC)ccc34)[C@H]2CO)c1 ?
F508del corr: 1

What do the screens show for `C[C@H](CO)N1C[C@H](C)[C@@H](CN(C)C(=O)C2CCCCC2)OCCCC[C@H](C)Oc2ccc(NC(=O)CCCN(C)C)cc2C1=O`?
F508del corr: 1

How did Cc1ccc(CSc2nn3c(=O)c(C)nnc3s2)cc1 do in these assays?
MC4R barr agon: -5; SMARCA2 activ: 8.6*; MC4R antagonist: 3; SMARCA2 conf: 2; VP16 Luc act: 1

Results for COc1ccc(COC(=O)N/N=C/c2cccs2)cc1 ?
MC4R barr agon: 0; SMARCA2 activ: 9.3*; MC4R antagonist: -1; F508del corr: -1; SMARCA2 conf: 3; VP16 Luc act: 3

How did COc1cccc(-c2cnc3c(NC=O)cc(-c4ccc(S(C)(=O)=O)cc4)cn23)c1 do in these assays?
MC4R barr agon: 6; SMARCA2 activ: 8; MC4R antagonist: -17; F508del corr: 2

Results for Cc1ocnc1C(=O)Nc1ccc(Cl)cc1 ?
MC4R barr agon: -1; SMARCA2 activ: 9.3*; MC4R antagonist: 4; SMARCA2 conf: 6; VP16 Luc act: 5

How did Cc1nn(-c2ccccc2)c(N2CCCC2)c1/C=N/NC(=S)Nc1ccc(F)cc1 do in these assays?
MC4R barr agon: 1; SMARCA2 activ: 0; MC4R antagonist: 10; F508del corr: 2

Results for COc1cccc(NC(=O)N[C@H]2C=C[C@@H](CC(=O)N3CCCCC3)O[C@@H]2CO)c1 ?
F508del corr: -2

Results for Cc1ccc(/C=N/NC(=O)c2ccco2)cc1 ?
MC4R barr agon: -1; SMARCA2 activ: 8.8*; MC4R antagonist: 2; F508del corr: 0; SMARCA2 conf: 6; VP16 Luc act: 11*
